Measurements taken from ChEMBL document CHEMBL5244263, “Studies on fragment-based design of allosteric inhibitors of human factor XIa” (Bioorg Med Chem, 2020).
Active and inactive are the calls of the source. No cut-off for these calls is given here.

Tests used:
[1] = target: T1, Coagulation factor XI (Homo sapiens, UniProt P03951); assay: Inhibition of human FXIa using S-2366 as chromogenic substrate preincubated with enzyme for 10 mins followed by substrate addition by spectrophotometric analysis relative to control; parameters: concentration or dose not given beside the values
In short: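 hFXIa (0.765 nM final) preincubated with inhibitor or reference solution for 10 min at 37 °C in pH 7.4 buffer (50 mM Tris-HCl, 150 mM NaCl, 0.1% PEG8000, 0.02% Tween80). S-2366 (345 μM final) then added, and residual activity read on a microplate reader.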

[2] = target: Coagulation factor X (Homo sapiens) (UniProt P00742); assay: Inhibition of human FXa using methoxycarbonyl-D-cyclohexylglycyl-Gly-Arg-p-nitroanilide as substrate at >200 uM by chromogenic substrate hydrolysis assay
[3] = target: Coagulation factor IX (Homo sapiens) (UniProt P00740); assay: Inhibition of human FIXa at 500 uM by chromogenic substrate hydrolysis assay
[4] = species on record: Homo sapiens; assay: Selectivity for inhibition of human FXIa over human FXa
[5] = Selectivity for inhibition of human FXIa over bovine alpha-chymotrypsin
[6] = target: Plasma kallikrein (Homo sapiens) (UniProt P03952); assay: Inhibition of Kallikrein in human plasma at 500 uM by chromogenic substrate hydrolysis assay; assay type: cell-free
[7] = species on record: Homo sapiens; assay: Selectivity for inhibition of human FXIa over human FIXa
[8] = species on record: Bos taurus; assay: Inhibition of bovine trypsin using S-2222 as chromogenic substrate at >200 uM by chromogenic substrate hydrolysis assay
[9] = target: T2, Coagulation factor VII (Homo sapiens) (UniProt P08709); assay: Inhibition of FVIIa (unknown origin) at 500 uM by chromogenic substrate hydrolysis assay
T2 sequence (whole entry): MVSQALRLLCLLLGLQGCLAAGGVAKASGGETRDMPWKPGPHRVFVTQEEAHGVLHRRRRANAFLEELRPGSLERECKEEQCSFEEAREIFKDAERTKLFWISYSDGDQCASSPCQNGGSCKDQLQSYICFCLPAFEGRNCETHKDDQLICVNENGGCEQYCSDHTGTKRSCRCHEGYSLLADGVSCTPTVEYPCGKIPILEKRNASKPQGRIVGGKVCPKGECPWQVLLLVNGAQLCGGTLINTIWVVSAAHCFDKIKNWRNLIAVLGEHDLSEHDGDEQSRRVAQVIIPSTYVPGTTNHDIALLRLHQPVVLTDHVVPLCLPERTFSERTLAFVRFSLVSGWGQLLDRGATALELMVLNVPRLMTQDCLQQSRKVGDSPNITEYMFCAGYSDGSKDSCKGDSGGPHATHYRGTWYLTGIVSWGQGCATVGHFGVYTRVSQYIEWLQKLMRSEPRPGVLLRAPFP

[10] = species on record: Homo sapiens; assay: Selectivity for inhibition of human FXIa over human thrombin
[11] = target: Chymotrypsinogen A (Bos taurus) (UniProt P00766); assay: Inhibition of bovine alpha-chymotrypsin at 500 uM by chromogenic substrate hydrolysis assay
[12] = species on record: Homo sapiens; assay: Selectivity for inhibition of human FXIa over Kallikrein in human plasma; assay type: cell-free
[13] = Selectivity for inhibition of human FXIa over bovine trypsin
[14] = target: Prothrombin (Homo sapiens) (UniProt P00734); assay: Inhibition of human thrombin at 500 uM by chromogenic substrate hydrolysis assay
[15] = species on record: Homo sapiens; assay: Selectivity for inhibition of human FXIa over FVIIa (unknown origin)
[16] = target: T1, Coagulation factor XI; assay: Inhibition of human FXIa using S-2366 as chromogenic substrate preincubated with enzyme for 10 mins followed by substrate addition by spectrophotometric analysis
[17] = species on record: Bos taurus; assay: Inhibition of bovine trypsin using S-2222 as chromogenic substrate at 500 uM by chromogenic substrate hydrolysis assay
[18] = target: Coagulation factor X (Homo sapiens) (UniProt P00742); assay: Inhibition of human FXa using methoxycarbonyl-D-cyclohexylglycyl-Gly-Arg-p-nitroanilide as substrate at 500 uM by chromogenic substrate hydrolysis assay

Coagulation factor X (Homo sapiens), sequence (P00742 41-179 limits assumed): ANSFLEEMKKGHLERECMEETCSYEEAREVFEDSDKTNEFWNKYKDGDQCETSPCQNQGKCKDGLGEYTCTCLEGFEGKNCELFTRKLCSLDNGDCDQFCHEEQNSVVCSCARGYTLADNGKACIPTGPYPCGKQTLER
Coagulation factor X (Homo sapiens), sequence (P00742 235-488 limits assumed): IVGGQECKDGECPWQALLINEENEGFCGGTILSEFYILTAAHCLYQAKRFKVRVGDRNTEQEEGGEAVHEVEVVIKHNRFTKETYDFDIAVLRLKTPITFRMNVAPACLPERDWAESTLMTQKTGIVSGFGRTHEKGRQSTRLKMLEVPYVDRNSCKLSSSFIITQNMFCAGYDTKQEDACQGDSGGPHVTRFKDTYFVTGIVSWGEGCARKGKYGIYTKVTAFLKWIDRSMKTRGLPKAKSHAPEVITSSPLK
T1 sequence (P03951 19-387 limits assumed): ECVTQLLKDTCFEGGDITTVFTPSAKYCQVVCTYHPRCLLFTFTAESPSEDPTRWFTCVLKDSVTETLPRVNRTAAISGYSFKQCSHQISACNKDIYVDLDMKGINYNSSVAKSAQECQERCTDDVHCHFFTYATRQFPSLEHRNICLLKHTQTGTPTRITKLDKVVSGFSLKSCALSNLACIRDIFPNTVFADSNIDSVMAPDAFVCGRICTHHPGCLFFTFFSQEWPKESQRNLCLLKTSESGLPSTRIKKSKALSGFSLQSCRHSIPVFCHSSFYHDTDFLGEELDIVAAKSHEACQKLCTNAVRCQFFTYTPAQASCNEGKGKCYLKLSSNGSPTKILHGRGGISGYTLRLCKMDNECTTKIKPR
T1 sequence (P03951 388-625 limits assumed): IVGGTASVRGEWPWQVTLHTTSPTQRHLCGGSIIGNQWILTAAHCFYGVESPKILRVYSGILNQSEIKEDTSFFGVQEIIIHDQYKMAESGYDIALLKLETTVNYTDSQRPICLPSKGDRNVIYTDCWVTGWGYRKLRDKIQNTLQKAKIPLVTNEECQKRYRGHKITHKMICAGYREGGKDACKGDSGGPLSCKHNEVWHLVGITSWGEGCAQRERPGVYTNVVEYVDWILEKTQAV
Coagulation factor IX (Homo sapiens), sequence (P00740 47-191 limits assumed): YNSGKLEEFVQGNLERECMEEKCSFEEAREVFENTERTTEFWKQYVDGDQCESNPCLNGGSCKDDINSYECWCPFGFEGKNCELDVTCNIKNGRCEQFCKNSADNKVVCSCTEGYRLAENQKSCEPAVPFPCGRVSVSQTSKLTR
Coagulation factor IX (Homo sapiens), sequence (P00740 227-461 limits assumed): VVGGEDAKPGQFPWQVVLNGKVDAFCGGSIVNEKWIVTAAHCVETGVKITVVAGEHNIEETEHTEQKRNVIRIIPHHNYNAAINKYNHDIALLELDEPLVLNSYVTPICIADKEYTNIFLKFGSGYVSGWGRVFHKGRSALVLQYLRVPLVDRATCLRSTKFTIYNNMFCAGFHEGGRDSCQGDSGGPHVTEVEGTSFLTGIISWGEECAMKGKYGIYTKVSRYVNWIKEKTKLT
Plasma kallikrein (Homo sapiens), sequence (P03952 20-390 limits assumed): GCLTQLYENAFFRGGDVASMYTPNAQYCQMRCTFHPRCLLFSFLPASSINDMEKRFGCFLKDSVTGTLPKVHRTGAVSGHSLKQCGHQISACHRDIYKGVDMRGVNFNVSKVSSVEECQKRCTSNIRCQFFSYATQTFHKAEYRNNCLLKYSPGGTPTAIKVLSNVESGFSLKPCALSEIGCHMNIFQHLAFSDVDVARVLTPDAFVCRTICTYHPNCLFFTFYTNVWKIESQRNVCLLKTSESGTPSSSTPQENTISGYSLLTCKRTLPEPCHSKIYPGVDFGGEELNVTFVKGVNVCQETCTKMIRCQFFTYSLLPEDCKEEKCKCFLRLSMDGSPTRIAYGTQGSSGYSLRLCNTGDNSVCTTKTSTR
Plasma kallikrein (Homo sapiens), sequence (P03952 391-638 limits assumed): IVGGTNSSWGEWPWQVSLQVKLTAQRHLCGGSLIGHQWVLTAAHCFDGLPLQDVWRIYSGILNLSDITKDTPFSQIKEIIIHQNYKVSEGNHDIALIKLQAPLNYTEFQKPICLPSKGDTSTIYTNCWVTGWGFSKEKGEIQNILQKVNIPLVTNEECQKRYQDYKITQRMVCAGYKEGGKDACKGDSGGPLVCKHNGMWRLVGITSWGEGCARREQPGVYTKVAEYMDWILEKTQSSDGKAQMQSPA

Row | SMILES | inhibition [1] | inhibition [2] | inhibition [3] | Selectivity ratio [4] | Selectivity ratio [5] | inhibition [6] | Selectivity ratio [7] | inhibition [8] | inhibition [9] | Selectivity ratio [10] | inhibition [11] | Selectivity ratio [12] | Selectivity ratio [13] | inhibition [14] | Selectivity ratio [15] | IC50 [16] | inhibition [17] | inhibition [18]
1 | O=c1c2ccccc2nc(-c2cccc(OS(=O)(=O)O)c2)n1C/C=C/Cn1c(-c2cccc(OS(=O)(=O)O)c2)nc2ccccc2c1=O | 96% |  | inactive | > 63 | > 63 | inactive | > 63 |  | inactive | > 63 | inactive | > 63 | > 63 | inactive | > 63 | 415 µM | inactive | inactive
2 | O=c1c2ccccc2nc(-c2cccc(OS(=O)(=O)O)c2)n1Cc1ccccc1Cn1c(-c2cccc(OS(=O)(=O)O)c2)nc2ccccc2c1=O | 93% |  | inactive | > 63 | > 63 | inactive | > 63 |  | inactive | > 63 | inactive | > 63 | > 63 | inactive | > 63 | 94 µM | inactive | inactive
3 | O=c1c2ccccc2nc(-c2cccc(OS(=O)(=O)O)c2)n1CCOCCn1c(-c2cccc(OS(=O)(=O)O)c2)nc2ccccc2c1=O | 94% |  | inactive | > 63 | > 63 | inactive | > 63 |  | inactive | > 63 | inactive | > 63 | > 63 | inactive | > 63 | 401 µM | inactive | inactive
4 | O=c1c2ccccc2nc(-c2ccc(OS(=O)(=O)O)cc2)n1CCCCCCCCn1cc(Cn2c(-c3ccc(OS(=O)(=O)O)cc3)nc3ccccc3c2=O)nn1 | 100% |  | inactive | > 63 | > 63 | inactive | > 63 |  | inactive | > 63 | inactive | > 63 | > 63 | inactive | > 63 | 39 µM | inactive | inactive
5 | O=c1c2ccccc2nc(-c2ccc(OS(=O)(=O)O)cc2)n1CCCCCCCn1cc(Cn2c(-c3ccc(OS(=O)(=O)O)cc3)nc3ccccc3c2=O)nn1 | 103% |  | inactive | > 63 | > 63 | inactive | > 63 |  | inactive | > 63 | inactive | > 63 | > 63 | inactive | > 63 | 51 µM | inactive | inactive
6 | O=c1c2ccccc2nc(-c2ccc(OS(=O)(=O)O)cc2)n1CCCCCCCCCCCCn1cc(Cn2c(-c3ccc(OS(=O)(=O)O)cc3)nc3ccccc3c2=O)nn1 | 112% |  | inactive | > 63 | > 63 | inactive | > 63 |  | inactive | > 63 | inactive | > 63 | > 63 | inactive | > 63 | 35 µM | inactive | inactive

More lines, in order of falling IC50 [16], values ahead:

Row | inhibition [1] | inhibition [2] | inhibition [3] | Selectivity ratio [4] | Selectivity ratio [5] | inhibition [6] | Selectivity ratio [7] | inhibition [8] | inhibition [9] | Selectivity ratio [10] | inhibition [11] | Selectivity ratio [12] | Selectivity ratio [13] | inhibition [14] | Selectivity ratio [15] | IC50 [16] | inhibition [17] | inhibition [18] | SMILES
7 | 92% |  | inactive | > 63 | > 63 | inactive | > 63 |  | inactive | > 63 | inactive | > 63 | > 63 | inactive | > 63 | 60 µM | inactive | inactive | O=c1c2ccccc2nc(-c2cccc(OS(=O)(=O)O)c2)n1Cc1cccc(Cn2c(-c3cccc(OS(=O)(=O)O)c3)nc3ccccc3c2=O)c1
8 | 95% |  | inactive | > 63 | > 63 | inactive | > 63 |  | inactive | > 63 | inactive | > 63 | > 63 | inactive | > 63 | 35 µM | inactive | inactive | COc1ccc2nc(-c3ccc(OS(=O)(=O)O)cc3)n(CCCCCCn3c(-c4ccc(OS(=O)(=O)O)cc4)nc4ccc(OC)cc4c3=O)c(=O)c2c1
9 | 87% |  | inactive | > 63 | > 63 | inactive | > 63 |  | inactive | > 63 | inactive | > 63 | > 63 | inactive | > 63 | 34 µM | inactive | inactive | O=c1c2ccccc2nc(-c2ccc(OS(=O)(=O)O)cc2)n1CCCCCCn1c(-c2ccc(OS(=O)(=O)O)cc2)nc2ccccc2c1=O
10 | 81% |  | inactive | > 63 | > 63 | inactive | > 63 |  | inactive | > 63 | inactive | > 63 | > 63 | inactive | > 63 | 20 µM | inactive | inactive | O=c1c2ccccc2nc(-c2ccc(OS(=O)(=O)O)cc2)n1CCCCCCCCn1c(-c2ccc(OS(=O)(=O)O)cc2)nc2ccccc2c1=O
11 | 95% | Active | inactive | > 25 | > 63 | inactive | > 63 | Active | inactive | > 63 | inactive | > 63 | > 25 | inactive | > 63 | 16.6 µM |  |  | O=c1c2ccccc2nc(-c2ccc(OS(=O)(=O)O)cc2)n1CCCCCCCCCCn1c(-c2ccc(OS(=O)(=O)O)cc2)nc2ccccc2c1=O
12 | 96% | Active | inactive | > 25 | > 63 | inactive | > 63 | Active | inactive | > 63 | inactive | > 63 | > 25 | inactive | > 63 | 14.5 µM |  |  | O=c1c2ccccc2nc(-c2ccc(OS(=O)(=O)O)cc2)n1CCCCCCCCCCCn1c(-c2ccc(OS(=O)(=O)O)cc2)nc2ccccc2c1=O
